Tests used:
[1] = system: Tau paired helical filaments; assay: Electron microscopy of sarkosyl-insoluble fractions of injected hippocampi; type: in vivo, mouse; settings: hTau-KI mice, 72 hours after injection
[2] = system: β-sheet containing aggregates; assay: Thioflavin S staining after stereotactic hippocampal injection; type: in vivo, mouse; settings: hTau-KI mice, 72 hours, relative to contralateral controls
[3] = In vivo hippocampal injection dose-ranging; set-up: species or system mouse
sarkosyl-insoluble Tau [4] = assay: Sarkosyl fractionation of hippocampi after stereotactic injection; type: in vivo, mouse
[5] = system: Tau phosphorylation at S202/T205; assay: Immunocytochemistry for phosphorylated Tau in primary neurons; type: cell-based, mouse; settings: primary hTau-KI hippocampal neurons, 12 hours
sarkosyl-insoluble Tau [6] = assay: Sarkosyl fractionation of primary neurons, Tau immunoblot; type: cell-based, mouse; settings: 12 hours; for Tau aggregation (sarkosyl-insoluble Tau) in primary neurons: Epoxomicin, MG132, iBEp 1 μM, Leupeptin 20 μM every two hours; for sarkosyl-insoluble Tau in primary WT mouse neurons: iBEp 1 μM, IgG-Epox […]
[7] = system: ubiquitin-proteasome reporter GFPu in primary hippocampal neurons; assay: GFPu degradation assay; type: cell-based, mouse; settings: DIV14 primary neurons, 1 μM, 12-hour incubation
Method in brief: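 Primary hippocampal neurons on coverslips co-transfected at DIV7 or DIV8 with Ub-G76V-GFP (0.5 μg/coverslip) and mCherry (0.1 μg/coverslip) using lipofectamine 2000, 4 h at 37 °C. At DIV14, 1 μM test compound for 12 h, then fixed and processed for immunocytochemistry. GFP+ cells counted per 100 cells; n=6 regions imaged per replicate, N=3 biological replicates.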

[8] = target: catalytic proteasome subunits (Mus musculus, UniProt O55234+P70195+Q60692); type: binding; settings: for targets bound (streptavidin enrichment / biotin pull-down, LC/MS): primary mouse neurons and mouse brain, Table S1
Tau phosphorylation = assay: Quantitative phosphoproteomics of treated primary neurons; type: cell-based; settings: primary mouse neurons; sites correspond to human S202, T205, T217, S404
[9] = system: intracellular ubiquitin conjugates and p62; assay: Immunoblots of ubiquitin conjugates and p62 in primary neurons; type: cell-based, mouse; settings: primary WT neurons, immunoblot
[10] = system: Tau phosphorylation at S202/T205; assay: Immunohistochemistry; type: in vivo, mouse; settings: stereotactic injection, 72 hours, versus contralateral control
Proteasome subunit β5 = Proteasome subunit β5 (Homo sapiens, UniProt P28074); assay: Proteasome subunit β5 activity assay; type: biochemical
primary mouse neurons = assay: Intracellular metabolite extraction from treated neurons; type: in vitro ADME; settings: DIV14 cortical neurons, extracted intracellular metabolites, 1 pg limit of detection
[11] = system: neuroproteasome activity and sarkosyl-insoluble Tau; type: cell-based, mouse; settings: primary WT neurons treated with RAP and a dose curve of iBEp
[12] = system: surface Lrp1, GluR1 and neuroproteasomes; assay: Surface biotinylation of primary neurons treated with RAP; type: cell-based; settings: primary mouse neurons
Method in brief: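 Neurons were washed in cold PBSCM pH 8.0 and labelled with 0.5 mg/mL Sulfo-NHS-LC-Biotin in PBSCM, 4°C for 10 min. Labelling quenched with 50 mM glycine, two 10-min incubations at 4°C.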

## Biotin-PEG24-Epoxomicin [iBEp]
[1]
  filaments in sarkosyl-insoluble fractions by negative stain EM: Twisted filaments which resembled paired helical filaments (PHFs) were readily apparent
[2]
  ThioS staining in CA1 region of hippocampi: strong increase
[3]; 6.4 μM
  adverse physiological effects at selected concentration: without causing observable adverse physiological effects
  inhibition of membrane-fraction proteasomes in vivo: detectable inhibition of membrane-fraction proteasomes
[3]; 2 μL, mice
  concentration inducing seizure activity: exceeding 12 μM
sarkosyl-insoluble Tau [4]; 2 μL of 6.4 μM into CA1, 72 hours, contralateral IIT-PEG24-Biotin, N=6
  sarkosyl-insoluble Tau in hippocampi from hTau-KI mice: significant increase
sarkosyl-insoluble Tau [4]; stereotactic injection, contralateral DMSO, N=3
  sarkosyl-insoluble Tau signal in hippocampi from Tau-KO mice: no detectable signal
[5]
  Tau phosphorylation at S202/T205 in primary neurons: significantly elevated
sarkosyl-insoluble Tau [6]
  Tau aggregation (sarkosyl-insoluble Tau) in primary neurons: induces Tau aggregation
sarkosyl-insoluble Tau [6]; immunoblot
  sarkosyl-insoluble Tau in primary WT mouse neurons: significant increase
[7]
  accumulation of the ubiquitin-proteasome reporter GFPu: did not cause accumulation
[8]
  targets bound (streptavidin enrichment / biotin pull-down, LC/MS): selectively targets catalytic proteasome subunits
[8]; primary neurons treated 12 hours
  bands differentially labeled versus DMSO (streptavidin blot): only three bands differentially labeled
Tau phosphorylation
  Tau phosphorylation sites with time-dependent increase, of identified sites: 4 of 26
[9]
  increase of total intracellular ubiquitin conjugates or p62 levels: lack of both markers
[10]
  Tau phosphorylation at S202/T205 (AT8) in hippocampi of hTau-KI mice: significantly elevated

## Sulfo-MG132 [SulfoMG]
sarkosyl-insoluble Tau [6]; 1 μM, immunoblot
  sarkosyl-insoluble hTau in primary hTau-KI neurons: induces similar partitioning of hTau into the sarkosyl-insoluble fraction as iBEp
sarkosyl-insoluble Tau [6]
  Tau aggregation (sarkosyl-insoluble Tau) in primary neurons: induces Tau aggregation
[8]
  targets bound (streptavidin enrichment / biotin pull-down, LC/MS): the catalytic proteasome subunits as well as some off-targets of MG132
Proteasome subunit β5; dose curve, Suc-LLVY-AMC (Extended Data Fig. 3g)
  activity as proteasome inhibitor: active
Proteasome subunit β5; proteasome, calpain and cathepsin L activity assays (Extended Data Fig. 3g,h)
  potency relative to MG132: less potent than MG132

## CC[C@H](C)[C@H](NC(=O)[C@H]([C@@H](C)CC)N(C)C(C)=O)C(=O)N[C@H](C(=O)N[C@@H](CC(C)C)C(=O)[C@@]1(C)CO1)[C@@H](C)O [Epoxomicin, reference compound]
[5]
  Tau phosphorylation at S202/T205 in primary neurons: No Tau S202/T205 phosphorylation was detectable
sarkosyl-insoluble Tau [6]
  Tau aggregation (sarkosyl-insoluble Tau) in primary neurons: does not
Primary mouse neurons
  permeability into primary mouse neurons by LC/MS-based metabolite profiling: peak in Epox treated cells corresponds to Epoxomicin
[10]
  Tau phosphorylation at S202/T205 (AT8) in hippocampi of hTau-KI mice: No Tau S202/T205 phosphorylation was detectable

## Biotin-PEG24-IleIleThr
sarkosyl-insoluble Tau [6]; immunoblot
  sarkosyl-insoluble Tau in primary WT mouse neurons: No such signal

B1: RAP: pan-ApoE receptor antagonist, Receptor-associated protein (protein, UniProt P30533 35-357, looked up)
Alpha-2-macroglobulin …: YSREKNQPKPSPKRESGEEFRMEKLNQLWEKAQRLHLPPVRLAELHADLKIQERDELAWKKLKLDGLDEDGEKEARLIRNLNVILAKYGLDGKKDARQVTSNSLSGTQEDGLDDPRLEKLWHKAKTSGKFSGEELDKLWREFLHHKEKVHEYNVLLETLSRTEEIHENVISPSDLSDIKGSVLHSRHTELKEKLRSINQGLDRLRRVSHQGYSTEAEFEEPRVIDLWDLAQSANLTDKELEAFREELKHFEAKIEKHNHYQKQLEIAHEKLRHAESVGDGERVSRSREKHALLEGRTKELGYTVKKHLQDLSGRISRARHNEL
[11]
  susceptibility of neurons to Tau aggregation: renders neurons more susceptible to Tau aggregation
[12]
  surface GluR1: without modifying
  surface abundance of neuroproteasomes: reduced
  surface localization of Lrp1: rapidly decreased

Source: paper PMC13334530 (Nature neuroscience, 2026)
